The target of data set [1] is T1, Amyloid-beta precursor protein (Homo sapiens, UniProt P05067). The data set is described as follows: Binding affinity to fibrillar amyloid beta (1 to 40) (unknown origin) assessed as fluorescence intensity relative to control.
In data set [2] the test system is Mus musculus. The data set is described as follows: Binding affinity to beta-amyloid plaque in APP/PS1 transgenic mouse brain at 30 umol/kg, iv after 1 day by fluorescence microscopic analysis. It is filed as functional, organism-based. Put shortly: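 APP/PS1 mice aged 12–14 months, with age-matched wildtype (n = 2 per compound), got an iv dose of 30 µmol/kg from a 0.05 M solution in 1:1 DMSO/Cremophor diluted with PBS to 200 µl. After one day they were perfused with 4% PFA and brains cryoprotected in sucrose/PFA. Brains were cut into 30 µm cryosections and imaged by the same fluorescence slide-scanner set-up.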

Data set [3] concerns the target T1, Amyloid-beta precursor protein. The data set is described as follows: Binding affinity to beta-amyloid plaque in Alzheimer's disease patient brain at 100 uM by fluorescence microscopic analysis. In outline:
(§1)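 Sections were stained for 10 min in darkness with compound diluted from 3 mM DMSO stocks to 1, 10 or 100 µM in 2:3 PBS/ethanol and sonicated 15 min. Tissue was paraffin sections of Braak IV human AD medial temporal cortex (8 µm), 14-month APP/PS1 mouse brain and age-matched controls. Sections were rinsed, then 0.1% NaOH in 80% ethanol for 2 min. Read by slide-scanner fluorescence with a DAPI cube (Ex 365, Em 445/50 nm) at constant settings; assessment was qualitative.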

A short description of data set [4]: Partition coefficient, log P of the compound in methanol-water mixture by HPLC analysis. The data set is classed as physicochemical. In outline: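 Eluent A was 0.02 M Na2HPO4 phosphate buffer, pH 7.0, and eluent B was 0.25% octanol in methanol. Samples came from 0.5 mg/ml methanol stocks. Values above 7 are not reliably measured.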
The target of data set [5] is T1, Amyloid-beta precursor protein. The data set is described as follows: Binding affinity to fibrillar amyloid beta (1 to 40) (unknown origin) assessed as fluorescence intensity relative to Methoxy-X04.
For data set [6] the target is unchanged. The data set is described as follows: Binding affinity to beta-amyloid plaque in Alzheimer's disease patient brain at 10 uM by fluorescence microscopic analysis. Put shortly:
as §1

For data set [7] the target is unchanged. Description: Binding affinity to beta-amyloid plaque in APP/PS1 transgenic mouse brain at 1 uM by fluorescence microscopic analysis. The data set is classed as tissue-based. Put shortly:
as §1

For data set [8] the target is unchanged. The data set is described as follows: Binding affinity to beta-amyloid plaque in APP/PS1 transgenic mouse brain at 100 uM by fluorescence microscopic analysis. The data set is classed as tissue-based. In outline: as §1
The target is the same in data set [9]. Description: Displacement of [3H]chrysamine G from fibrillar amyloid beta (1 to 40) (unknown origin) after 1 hr by liquid scintillation spectrophotometric analysis. In outline: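 Competition binding was run at room temperature in 1 ml of 150 mM Tris-HCl, 20% ethanol, pH 7.0. Test compound ranged 30 µM to 30 pM (from 3 mM DMSO stocks, sonicated) against 5 nM [3H]chrysamine G and 50 nM synthetic Aβ1-40 fibrils. Nonspecific binding was taken with 1 µM Methoxy-X04.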

Data set [10] has the same target. The data set is described as follows: Binding affinity to beta-amyloid plaque in APP/PS1 transgenic mouse brain homogenate at 1.92 mM by [19F]-NMR spectrometric analysis. It is filed as tissue-based.
Data set [11] shares this target. The data set is described as follows: Binding affinity to fibrillar amyloid beta (1 to 40) (unknown origin) at 1.92 mM by [19F]-NMR spectrometric analysis.
Data set [12] has as its system Mus musculus. Description: Binding affinity to beta-amyloid plaque in APP/PS1 transgenic mouse brain at 30 umol/kg, iv after 24 hrs by [19F]-NMR spectrometric analysis. It is filed as functional, organism-based.
Where [13] appears, read: methanol-water mixture, read-out: logP.

pKi: −log10 of the molar value. Activity calls are given as the source filed them. The rule behind the calls is not given here.

T1 sequence (P05067 whole entry, the tested form may be a part): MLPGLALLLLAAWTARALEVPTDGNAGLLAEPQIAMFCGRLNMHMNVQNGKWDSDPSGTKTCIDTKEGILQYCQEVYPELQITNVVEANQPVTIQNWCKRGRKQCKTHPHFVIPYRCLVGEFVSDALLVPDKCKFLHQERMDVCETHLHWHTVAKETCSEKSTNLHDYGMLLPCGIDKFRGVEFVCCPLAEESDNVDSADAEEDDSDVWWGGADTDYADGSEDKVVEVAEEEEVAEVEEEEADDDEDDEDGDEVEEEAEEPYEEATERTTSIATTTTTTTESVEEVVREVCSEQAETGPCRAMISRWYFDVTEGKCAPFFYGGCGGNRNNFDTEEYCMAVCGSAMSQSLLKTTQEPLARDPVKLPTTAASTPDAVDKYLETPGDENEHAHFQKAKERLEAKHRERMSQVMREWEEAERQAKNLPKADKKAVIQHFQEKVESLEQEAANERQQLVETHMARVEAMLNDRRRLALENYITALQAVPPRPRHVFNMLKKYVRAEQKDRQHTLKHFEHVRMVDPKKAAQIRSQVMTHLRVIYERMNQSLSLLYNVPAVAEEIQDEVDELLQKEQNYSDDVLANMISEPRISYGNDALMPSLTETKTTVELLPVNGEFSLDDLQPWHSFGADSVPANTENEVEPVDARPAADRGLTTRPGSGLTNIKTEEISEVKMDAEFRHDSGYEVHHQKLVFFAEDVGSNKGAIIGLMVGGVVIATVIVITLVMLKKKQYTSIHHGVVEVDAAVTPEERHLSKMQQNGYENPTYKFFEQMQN

Broadly, the logP is a log measure of how a compound divides between an organic and an aqueous phase. Broadly, the pKi is the negative decadic logarithm of the Ki, by convention in mol/L. On to `COc1cc(/C=C/c2ccc(O)cc2)ccc1/C=C/c1ccc(O)cc1`, for which the fold change (FC) in [1] was 9.8. The result (in the data set with Mus musculus [2]; in data set [3]; in data set [6]; in data set [7]; in [8]) was Active. In data set [4] (octanol/water), the logP came out at 4.84. Further, the RFU in data set [5] was determined as 100. In data set [9], the pKi is 7.62.
Consider `Oc1ccc(/C=C/c2ccc(/C=C/c3ccc(O)cc3)c(OCCCC(F)(F)F)c2)cc1`, for which the fold change (FC) in data set [1] amounted to 4.3. The outcome with Mus musculus [2] was Active. Moreover, in [4] (setting [13]), the logP was 5.79. Further, the RFU in data set [5] was found to be 2. The result in [6] and in data set [7] was inactive. Further, the pKi in data set [9] is 7.25.
Regarding `COc1cc(/C=C/c2ccc(C(F)(F)F)cc2)ccc1/C=C/c1ccc(C(F)(F)F)cc1`, the fold change (FC) in data set [1] was below 1. The outcome (in the data set with Mus musculus [2]; in [3]; in data set [6]; in data set [7]; in data set [8]) was Active. In addition, in [4] (setting [13]), the logP is above 7. Also, the RFU in [5] was determined as 1.
For the compound `COc1cc(/C=C/c2ccc(C(F)(F)C(F)F)cc2)ccc1/C=C/c1ccc(C(F)(F)C(F)F)cc1`, the fold change (FC) in [1] was below 1. In addition, the outcome (in the data set on Mus musculus [2]; in [3]; in data set [6]; in [7]; in data set [8]) was Active. Further, the lipophilicity (logP) in data set [4] (setting [13]) was above 7. Moreover, the RFU in data set [5] worked out at 1.
With `Oc1cc(/C=C/c2ccc(C(F)(F)C(F)F)cc2)ccc1/C=C/c1ccc(C(F)(F)C(F)F)cc1`, the outcome (in the data set with Mus musculus [2]; in [3]; in [6]; in [7]; in data set [8]) was Active. Besides, in data set [4] (setting [13]), the logP was above 7.
Regarding `Oc1cc(/C=C/c2ccc(C(F)(F)F)cc2)ccc1/C=C/c1ccc(C(F)(F)F)cc1`, in data set [1], the fold change (FC) stood at 3.6. Moreover, the result (in the data set on Mus musculus [2]; in data set [3]; in data set [6]; in [7]; in data set [8]) was Active. Also, the logP in data set [4] (setting [13]) stood at 6.18. Further, the RFU in [5] is 2.
For `Oc1ccc(/C=C/c2ccc(/C=C/c3ccc(O)cc3)c(OC(C(F)(F)F)(C(F)(F)F)C(F)(F)F)c2)cc1`, the outcome (in data set [10]; in the data set with Mus musculus [2]; in data set [3]; in data set [6]; in [7]; in [8]) was Active. For the same compound, the fold change (FC) in data set [1] was determined as 17.8. Besides, the result (in data set [11]; in the data set with Mus musculus [12]) was inactive. In [4] (setting [13]), the logP was above 7. Moreover, in [5], the RFU came to 38. In data set [9], this compound gave a pKi of 7.07.
As to `COc1cc(/C=C/c2ccc(CO)cc2)ccc1/C=C/c1ccc(CO)cc1`, in [1], the fold change (FC) is 4.1. In addition, the result (in the data set on Mus musculus [2]; in data set [3]; in [6]; in data set [7]; in data set [8]) was Active. For the same compound, the logP in [4] (setting [13]) was found to be 4.99. The RFU in data set [5] came out at 26.
As to `COc1cc(/C=C/c2ccc(OC)c(C(F)(F)F)c2)ccc1/C=C/c1ccc(OC)c(C(F)(F)F)c1`, in data set [1], the fold change (FC) was below 1. Also, the outcome (in the data set on Mus musculus [2]; in data set [6]) was inactive. Also, the outcome in [3], in data set [7] and in data set [8] was Active. Also, the logP in [4] (setting [13]) was above 7. Also, the RFU in data set [5] is 4.
For `COc1cc(/C=C/c2ccc(OC(F)(F)F)cc2)ccc1/C=C/c1ccc(OC(F)(F)F)cc1`, the fold change (FC) in [1] was below 1. For the same compound, the outcome (in the data set on Mus musculus [2]; in data set [3]; in data set [6]; in data set [7]; in [8]) was Active. Further, the logP in data set [4] (setting [13]) was above 7. The RFU in data set [5] is 3.
`COc1cc(/C=C/c2ccc(O)cc2)c(OC)cc1/C=C/c1ccc(O)cc1`: the result (with Mus musculus [2]; in data set [6]; in [7]) was inactive. Besides, the logP in [4] (setting [13]) is 5.
`Oc1ccc(/C=C/c2ccc(/C=C/c3ccc(O)cc3)c(C(F)(F)F)c2)cc1`: the fold change (FC) in [1] is 10.7. Also, the outcome (with Mus musculus [2]; in [3]; in [7]; in data set [8]) was Active. Also, the logP in data set [4] (setting [13]) was 5.64. In [5], the RFU came to 19. Further, the result in data set [6] was inactive. The pKi in data set [9] was 6.61.
Consider `Oc1cc(/C=C/c2ccc(OC(F)(F)F)cc2)ccc1/C=C/c1ccc(OC(F)(F)F)cc1`, for which, in data set [1], the fold change (FC) is 7.4. Besides, the result (in the data set with Mus musculus [2]; in data set [3]; in data set [6]; in data set [7]; in [8]) was Active. For the same compound, the logP in [4] (setting [13]) was above 7. Also, in data set [5], the RFU turned out to be 13.
Take `Oc1ccc(/C=C/c2ccc(/C=C/c3ccc(O)cc3)c(OCC(F)(F)F)c2)cc1`: the fold change (FC) in data set [1] came to 4.1. Moreover, the outcome (in the data set with Mus musculus [2]; in data set [3]; in data set [7]; in data set [8]) was Active. In addition, the logP in data set [4] (setting [13]) was 5.25. The RFU in data set [5] is 7. Besides, the outcome in [6] was inactive. The same compound gave a pKi in data set [9] of 7.41.
